Myeloid diff 2: compounds promoting myeloid differentiation; 360,000 tested, 1% active; AID 624256; calls only at 10 µM; ER-HoxA9 myeloid progenitors, lysozyme-GFP differentiation, flow cytometry;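 active = normalized GFP-positive differentiation at or above the plate's own cutoff, the solvent-only control mean plus 3 SD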;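 also: cells exposed to compound for four days before flow analysis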
MC4R barr agon: activates human MC4R beta-arrestin recruitment. U2OS MC4R beta-arrestin complementation, luminescence; percent of melanotan II response, DMSO zero. activation, % at 8.9 µM. 360,000 tested, 0.98% active;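 active = activation above a per-plate cutoff, the mean activation of sample wells on that plate plus 3 SD, cut at about 8% in these data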
Target sequence (P32245 whole entry, looked up): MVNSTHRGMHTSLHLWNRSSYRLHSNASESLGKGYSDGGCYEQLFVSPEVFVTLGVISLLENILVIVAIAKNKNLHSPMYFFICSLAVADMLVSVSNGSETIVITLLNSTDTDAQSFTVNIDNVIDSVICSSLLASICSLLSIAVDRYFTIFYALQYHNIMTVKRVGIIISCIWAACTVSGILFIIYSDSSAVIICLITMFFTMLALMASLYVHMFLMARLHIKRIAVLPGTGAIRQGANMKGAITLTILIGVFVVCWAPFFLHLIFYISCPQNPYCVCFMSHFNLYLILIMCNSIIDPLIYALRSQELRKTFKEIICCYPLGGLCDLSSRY
Granule exo inh: blocks lytic granule exocytosis; inhibition, % at 10 µM; AID 651702; TALL-104 LAMP-1 surface exposure, flow cytometry; cells stimulated with thapsigargin and PMA; 360,000 tested, 0.66% active;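 active = inhibition above about 55%, limit read from the data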
MC4R antagonist: antagonists of human melanocortin 4 receptor (MC4R); P32245; MC4R-expressing cells, MTII-stimulated cAMP, LANCE TR-FRET; inhibition, % at 6.5 µM; 360,000 tested, 0.48% active; AID 540295;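 active = inhibition above its plate's cutoff, the mean of tested wells on that plate plus 3 SD, cut at about 29% in these data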
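material = U2OS cells stably expressing human melanocortin 4 receptor (MC4R) | also added = Melanotan II challenge | dosing = single nominal compound dose of 6.5 µM | detection = TR-FRET with Eu-cAMP and labeled anti-cAMP, 671 nm | replication = singlicate | timing = compound 30 min, challenge 1 h, detection 1 h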
EBI2 antag: EBI2 (human) antagonism | inhibition, % at 5 µM | AID 651636 | EBI2 beta-arrestin recruitment, luminescence, 7a,25-OHC stimulated | P32249 | 360,000 tested, 0.81% active; in the data active = inhibition above about 38%;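 also: enzyme fragment complementation signal reports receptor beta-arrestin coupling in cells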
A number is an active result; – = inactive; ? = inconclusive; · = not tested or not shown; + = active, no number. A selection: hits, their analogues and other compounds. The true share with any hit is near 3.7%.

SMILES	Myeloid diff 2	MC4R barr agon	Granule exo inh	MC4R antagonist	EBI2 antag
COc1cc(CNCc2ccc(Br)cc2)cc(OC)c1	–	–	–	–	–
Cc1ccc2c(C)c(C(=O)Nc3ccc(S(N)(=O)=O)cc3)oc2c1C	–	–	–	–	–
CC(C)NC(=O)COc1coc(CN2CCN(c3ccccc3F)CC2)cc1=O	–	–	–	–	–
CC1=NN(c2ccccc2)C(=O)/C1=C\c1cn(CCC#N)nc1-c1ccc(Cl)cc1	–	–	–	–	–
Cc1oc(C(C)(C)C)cc1C(=O)N1CCCC1C(=O)O (stereo not drawn)	+	–	–	–	–
O=C(NC(C(=O)c1ccccc1)c1ccccc1)c1ccccc1 (stereo not drawn)	–	–	–	–	–
COc1ccc(C2=NS(=O)(=O)N(C)C(C(=O)Nc3ccc4c(c3)OCO4)=C2)cc1OC	–	–	–	–	–
Cc1ccc2oc(C(=O)NCC(c3ccco3)N3CCCC3)c(C)c2c1 (stereo not drawn)	+	–	–	–	–
Cc1nc(N)nc(N)c1Oc1ccc(Cl)cc1	+	–	–	–	–
CC(C)CCN1C(=O)c2cccc3c(N)ccc(c23)C1=O	+	–	–	–	–
c1ccc(-c2ccc(C3=Nn4c(nnc4-c4cc(-c5ccccc5)n[nH]4)SC3)cc2)cc1	–	9.7	–	–	–
CC(C)C(NC(=O)C(C)N1C(=O)c2ccccc2C1=O)c1ccccc1 (stereo not drawn)	–	–	–	–	–
O=C1C(=Cc2cccc(O)c2O)SC(=S)N1CCCN1CCOCC1	+	–	–	–	–
COc1ccccc1NC(=O)c1oc2ccccc2c1NC(=O)c1cc(OC)c(OC)c(OC)c1	?	–	–	–	–
COc1cc(/C=C2\SC(N3CCC(C)CC3)=NC2=O)ccc1O	–	–	–	–	40
Cc1ccc(-c2cc3c(nn2)-c2ccccc2C3=O)cc1	–	–	–	–	60
O=C(Nc1ccc(Cl)cc1Cl)NC1CCN(S(=O)(=O)c2ccc(F)cc2)CC1	–	–	–	–	–
Cc1cc(C)nc(N(C#N)CCOc2ccc(Cl)cc2)n1	–	–	77	–	–
Cc1ccccc1CSc1nnc(C)c(=O)n1N	–	–	–	–	–
CN(C)CCCN(C(=O)c1cccs1)c1nc(-c2ccccc2)cs1	+	–	–	–	–
CCOc1cc(/C=C2\CN(CC)C/C(=C\c3ccc(O)c(OCC)c3)C2=O)ccc1O	·	–	57	–	–
COc1ccc(OC)c(NC(=O)CSc2ncccc2C(=O)O)c1	–	–	–	–	–
Oc1ccc(/C=N/Nc2cc(N3CCCC3)nc(N3CCCC3)n2)cc1	–	–	–	–	55
Cc1ccc(Nc2nc(Cl)c(C=O)s2)cc1Cl	+	–	–	–	–
CCOC(=O)Cc1ccc(Nc2nc(NCc3ccccc3)nc3ccsc23)cc1	–	8.5	–	–	–
SMILES	Myeloid diff 2	MC4R barr agon	Granule exo inh	MC4R antagonist	EBI2 antag
Cc1ccc2c(c1)c(C)c(C)n2CC(O)Cn1nnc2ccccc21 (stereo not drawn)	+	–	–	–	–
CCOc1ccc(Cn2nnc(C(=O)Nc3cc(C)cc(C)c3)c2N)cc1	–	9.4	–	–	–
Cc1cc(C)cc(OCC(=O)Nc2nc(-c3cccnc3)cs2)c1	–	9.2	–	–	–
CC(=O)N/C(=N/c1nc(C)cc(C)n1)Nc1ccc(C)cc1C	–	–	66	–	–
Cc1coc2c1c(C)cc1oc(=O)c(CC(=O)NCC(=O)NCC(=O)O)c(C)c12	–	–	?	–	–
C=C(C)COc1ccc(-c2[nH]ncc2Oc2ccccc2OC)c(O)c1	–	8.9	–	–	–
N/C(=N\OC(=O)c1ccc(Cl)cc1)c1ccccn1	–	–	–	–	–
CCc1c(C)nc(SCC(=O)Nc2ccc(Br)cc2)[nH]c1=O	–	–	–	–	–
CN(C)S(=O)(=O)c1ccc(C(=O)Nc2nc(-c3cccs3)cs2)cc1	–	–	–	–	77
Cc1ccc(C(=O)NCCCn2ccnc2)cc1C	–	–	–	–	–

High-throughput results as filed in PubChem.
